Converted amounts (≈) assume the structure as drawn.
What was measured:
Staphylococcus aureus [1] = assay: Antibacterial activity was determined against Staphylococcus aureus FDA 209-P strain after incubation at 37 degrees C for 18 h; format: functional
Pseudomonas aeruginosa = assay: Antibacterial activity was determined against Pseudomonas aeruginosa PAO1 strain after incubation at 37 degrees C for 18 h; format: functional
[2] = Mortality was determined after 100 mg/kg dose administered intravenously to 5-week old male mice at a speed of 0.2 mL/min counted on day 7 for total 2 mice; format: ADME, organism-based; set-up: dose 100 mg/kg, route intravenous; settings: mouse, in vivo, iv
In short: (§1)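 Male Slc:ddY mice, 5 weeks old. Compound dissolved in 0.1 N NaOH in saline at varied concentrations and given as a single IV injection at 0.2 mL/min, total volume 10 mL/kg body weight. Deaths counted on day 7 and reported as dead/tested.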

[3] = Mortality was determined after 50 mg/kg dose administered intravenously to 5-week old male mice at a speed of 0.2 mL/min counted on day 7 for total 2 mice; format: ADME, organism-based; set-up: dose 50 mg/kg, route intravenous; settings: mouse, in vivo, iv; in short: as §1
[4] = tested on: Staphylococcus epidermidis; assay: Antibacterial activity was determined against Staphylococcus epidermis 56500 strain after incubation at 37 degrees C for 18 h; format: functional
Streptococcus pneumoniae [5] = assay: Antibacterial activity was determined against Streptococcus pneumoniae J-24 strain after incubation at 37 degrees C for 18 h; format: functional
Enterococcus faecalis = assay: Antibacterial activity was determined against Enterococcus faecalis ATCC 19433 strain after incubation at 37 degrees C for 18 h; format: functional; settings: ATCC 19433, 18 h
Escherichia coli = assay: Antibacterial activity was determined against Escherichia coli NIHJ strain after incubation at 37 degrees C for 18 h; format: functional
[6] = Mortality was determined after 150 mg/kg dose administered intravenously to 5-week old male mice at a speed of 0.2 mL/min counted on day 7 for total 2 mice; format: ADME, organism-based; set-up: dose 150 mg/kg, route intravenous; settings: mouse, in vivo, iv; in short: as §1
[7] = Solubility was determined in water; format: physicochemical
Streptococcus pyogenes = assay: Antibacterial activity was determined against Streptococcus pyogenes G-36 strain after incubation at 37 degrees C for 18 h; format: functional
Streptococcus mitis = assay: Antibacterial activity was determined against Streptococcus mitis IID685 strain after incubation at 37 degrees C for 18 h; format: functional
Klebsiella pneumoniae = assay: Antibacterial activity was determined against Klebsiella pneumoniae type II strain after incubation at 37 degrees C for 18 h; format: functional
Staphylococcus aureus [8] = assay: Antibacterial activity was determined against clinically isolated Levofloxacin-methicillin resistant Staphylococcus aureus (LVFX-r MRSA) strains (74 strains); Range= 0.5-128 ug/mL; format: functional
In short: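 Twofold broth microdilution in Mueller–Hinton broth, inoculum about 10^5 CFU per well. Plates incubated 18 h at 37 °C. MIC taken as the lowest concentration preventing visible growth. Organisms were clinical resistant Gram-positive isolates.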

[9] = Mortality was determined after 100 mg/kg dose administered intravenously to 5-week old male mice at a speed of 0.2 mL/min counted on day 7 for total 5 mice; format: ADME, organism-based; set-up: dose 100 mg/kg, route intravenous; settings: mouse, in vivo, iv; in short: as §1
[10] = Toxicity was determined as presence of micronucleated reticulocytes (MNRET) in blood at 24 and 48 hr after 100 mg/kg dose administered intravenously to 5-week old male mice; positive.; format: organism-based; set-up: dose 100 mg/kg, route intravenous; settings: mouse, in vivo, iv
Streptococcus pneumoniae [11] = assay: Antibacterial activity was determined against clinically isolated penicillin resistant Streptococcus pneumoniae (PRSP) strains (50 strains); format: functional
Enterococcus sp. [12] = assay: Antibacterial activity was determined against clinically isolated vancomycin-B resistant enterococci (VRE) strains (10 strains); format: functional
Enterococcus sp. [13] = assay: Antibacterial activity was determined against clinically isolated vancomycin-A resistant enterococci (VRE) strains (33 strains); format: functional
Staphylococcus aureus [14] = assay: Antibacterial activity was determined against clinically isolated Levofloxacin-methicillin resistant Staphylococcus aureus (LVFX-r MRSA) strains (74 strains); format: functional
[15] = Mortality was determined after 50 mg/kg dose administered intravenously to 5-week old male mice at a speed of 0.2 mL/min counted on day 7 for total 5 mice; format: ADME, organism-based; set-up: dose 50 mg/kg, route intravenous; settings: mouse, in vivo, iv; in short: as §1

Row | Structure (SMILES) | MIC (Staphylococcus aureus [1]) | MIC (Pseudomonas aeruginosa) | MIC [4] | MIC (Streptococcus pneumoniae [5]) | MIC (Enterococcus faecalis) | MIC (Escherichia coli) | Dead [6] | MIC (Streptococcus pyogenes) | MIC (Streptococcus mitis) | MIC (Klebsiella pneumoniae) | further results
1 | Cc1c(N2CC[C@@H](CN)C2)c(F)c(N)c2c(=O)c(C(=O)O)cn(C3C[C@@H]3F)c12 (single isomer, unassigned) | ≤ 0.003 µg/mL | 0.1 µg/mL (≈ 0.255 µM) | 0.006 µg/mL (≈ 0.0153 µM) | 0.013 µg/mL (≈ 0.0331 µM) | 0.025 µg/mL (≈ 0.0637 µM) | 0.013 µg/mL (≈ 0.0331 µM) | 2 | 0.013 µg/mL (≈ 0.0331 µM) | 0.006 µg/mL (≈ 0.0153 µM) | 0.1 µg/mL (≈ 0.255 µM) | Dead [2]: 2; Dead [3]: 2; solubility [7]: 404 µg/mL (≈ 1030 µM)
2 | O=C(O)c1cn(C2CC2)c2cc(N3CCNCC3)c(F)cc2c1=O [CIPROFLOXACIN] | 0.05 µg/mL (≈ 0.151 µM) | 0.05 µg/mL (≈ 0.151 µM) | 0.2 µg/mL (≈ 0.604 µM) | 0.39 µg/mL (≈ 1.18 µM) | 0.78 µg/mL (≈ 2.35 µM) | ≤ 0.003 µg/mL | – | 1.56 µg/mL (≈ 4.71 µM) | 0.78 µg/mL (≈ 2.35 µM) | 0.025 µg/mL (≈ 0.0754 µM) | –
3 | C[C@H]1COc2c(N3CCN(C)CC3)c(F)cc3c(=O)c(C(=O)O)cn1c23.C[C@H]1COc2c(N3CCN(C)CC3)c(F)cc3c(=O)c(C(=O)O)cn1c23.O [LEVOFLOXACIN] | – | – | – | – | – | – | – | – | – | – | MIC (Staphylococcus aureus [8]): 128 µg/mL
4 | COc1c(N2C[C@@H]3CCCN[C@@H]3C2)c(F)cc2c(=O)c(C(=O)O)cn(C3CC3)c12 [MOXIFLOXACIN] | 0.013 µg/mL (≈ 0.0324 µM) | 0.2 µg/mL (≈ 0.498 µM) | 0.1 µg/mL (≈ 0.249 µM) | 0.025 µg/mL (≈ 0.0623 µM) | 0.2 µg/mL (≈ 0.498 µM) | ≤ 0.003 µg/mL | – | 0.2 µg/mL (≈ 0.498 µM) | 0.1 µg/mL (≈ 0.249 µM) | 0.025 µg/mL (≈ 0.0623 µM) | –
5 | Cc1c(N2CC[C@@H](C3(N)CC3)C2)c(F)c(N)c2c(=O)c(C(=O)O)cn([C@@H]3C[C@@H]3F)c12 | ≤ 0.003 µg/mL | 0.1 µg/mL (≈ 0.239 µM) | ≤ 0.003 µg/mL | ≤ 0.003 µg/mL | 0.013 µg/mL (≈ 0.0311 µM) | ≤ 0.003 µg/mL | 2 | ≤ 0.003 µg/mL | ≤ 0.003 µg/mL | 0.025 µg/mL (≈ 0.0597 µM) | Dead [9]: 0; Toxicity [10]: Toxic; solubility [7]: 39 µg/mL (≈ 93.2 µM)
6 | CC(=O)N[C@@H]1[C@H](Oc2c3cc4cc2Oc2ccc(cc2Cl)[C@@H](O[C@@H]2O[C@@H](CO)[C@@H](O)[C@H](O)[C@@H]2NC(C)=O)[C@@H]2NC(=O)[C@H](NC(=O)[C@@H]4NC(=O)[C@H]4NC(=O)[C@@H](Cc5ccc(c(Cl)c5)O3)NC(=O)[C@H](N)c3ccc(O)c(c3)Oc3cc(O)cc4c3)c3ccc(O)c(c3)-c3c(O[C@H]4O[C@H](CO)[C@@H](O)[C@@H](O)[C@@H]4O)cc(O)cc3[C@@H](C(=O)O)NC2=O)O[C@@H](CO)[C@@H](O)[C@@H]1O | – | – | – | – | – | – | – | – | – | – | MIC50 (Streptococcus pneumoniae [11]): 0.25 µg/mL (≈ 0.141 µM); MIC90 (Streptococcus pneumoniae [11]): 0.5 µg/mL (≈ 0.283 µM); MIC50 (Enterococcus sp. [12]): 1 µg/mL (≈ 0.566 µM); MIC90 (Enterococcus sp. [12]): 2 µg/mL (≈ 1.13 µM); MIC50 (Enterococcus sp. [13]): 32 µg/mL (≈ 18.1 µM); MIC90 (Enterococcus sp. [13]): 64 µg/mL (≈ 36.2 µM); MIC50 (Staphylococcus aureus [14]): 0.5 µg/mL (≈ 0.283 µM); MIC90 (Staphylococcus aureus [14]): 1 µg/mL (≈ 0.566 µM)
7 | NCC[C@H](O)C(=O)N[C@@H]1C[C@H](N)[C@@H](O[C@H]2O[C@H](CN)CC[C@H]2N)[C@H](O)[C@H]1O[C@H]1O[C@H](CO)[C@@H](O)[C@H](N)[C@H]1O [ARBEKACIN] | – | – | – | – | – | – | – | – | – | – | MIC50 (Streptococcus pneumoniae [11]): 16 µg/mL (≈ 29 µM); MIC90 (Streptococcus pneumoniae [11]): 32 µg/mL (≈ 57.9 µM); MIC50 (Enterococcus sp. [12]): 32 µg/mL (≈ 57.9 µM); MIC90 (Enterococcus sp. [12]): > 128 µg/mL; MIC50 (Enterococcus sp. [13]): 16 µg/mL (≈ 29 µM); MIC90 (Enterococcus sp. [13]): 64 µg/mL (≈ 116 µM); MIC50 (Staphylococcus aureus [14]): 8 µg/mL (≈ 14.5 µM); MIC90 (Staphylococcus aureus [14]): 32 µg/mL (≈ 57.9 µM)
8 | Cc1c(N2C[C@H](F)[C@@H](C3(N)CC3)C2)c(F)c(N)c2c(=O)c(C(=O)O)cn([C@@H]3C[C@@H]3F)c12 | ≤ 0.003 µg/mL | 0.2 µg/mL (≈ 0.458 µM) | ≤ 0.003 µg/mL | ≤ 0.003 µg/mL | 0.013 µg/mL (≈ 0.0298 µM) | ≤ 0.003 µg/mL | 2 | ≤ 0.003 µg/mL | ≤ 0.003 µg/mL | 0.013 µg/mL (≈ 0.0298 µM) | Dead [2]: 2; Dead [15]: 0
